Reference: ChEMBL document CHEMBL1135669, “Improving the oral efficacy of CNS drug candidates: discovery of highly orally efficacious piperidinyl piperidine M2 muscarinic receptor antagonists” (J Med Chem, 2002)
pKi: −log10 of the molar value. Active and inactive are the calls of the source.

Assays:
Homo sapiens = species: Homo sapiens; test: Percent of Parent compound remaining after 20 min incubation with human liver microsomes (Human microsomal stability); format: functional
Outline: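 Compounds at 10 μg/mL were incubated with human liver microsomes for 20 min. Metabolic stability is reported as % parent compound remaining.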

[1] = biological target: T1, Muscarinic acetylcholine receptor M2 (Homo sapiens, UniProt P08172); test: Binding affinity for human Muscarinic acetylcholine receptor M2
T1 sequence (P08172 whole entry): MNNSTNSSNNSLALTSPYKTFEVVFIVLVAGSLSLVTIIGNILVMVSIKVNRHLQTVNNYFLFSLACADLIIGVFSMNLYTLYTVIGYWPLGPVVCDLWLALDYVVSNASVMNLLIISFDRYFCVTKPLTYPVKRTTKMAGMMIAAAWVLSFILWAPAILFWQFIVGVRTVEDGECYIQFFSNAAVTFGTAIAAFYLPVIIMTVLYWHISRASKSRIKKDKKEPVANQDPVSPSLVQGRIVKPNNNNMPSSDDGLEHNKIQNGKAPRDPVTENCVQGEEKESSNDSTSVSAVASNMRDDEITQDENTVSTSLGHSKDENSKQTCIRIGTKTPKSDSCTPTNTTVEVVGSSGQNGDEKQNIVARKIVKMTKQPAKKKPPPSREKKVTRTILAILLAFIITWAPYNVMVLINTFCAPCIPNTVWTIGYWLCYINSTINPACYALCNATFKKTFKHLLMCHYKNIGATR

Rattus norvegicus [2] = test: Orally active dose in passive avoidance response (PAR); inactive; format: functional, organism-based
Outline: (§1)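 Rat passive avoidance response, a reference-memory cognitive paradigm, with oral dosing. The value is the orally active dose in mg/kg, defined as a significant change in latency over vehicle (4% MC), p < 0.05 by Dunnett's T test, n = 36.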

Rattus norvegicus [3] = test: ACh released compared with baseline (100%) in rat striatum after peroral administration (0-2 h,10 mg/kg, 20% HPbetaCD) using microdialysis assay; format: functional
Outline: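 Rat striatal microdialysis: single oral dose of 10 mg/kg in 20% HPβCD vehicle. ACh in dialysate collected from 0 to 2 h, expressed as % of preinjection baseline (baseline = 100%). ACh release is measured in the presence of neostigmine. Stimulation over baseline was judged by Duncan's Multiple Range Statistic.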

Rattus norvegicus [4] = test: ACh released compared with baseline (100%) in rat striatum after iv administration (0-2 h,10 mg/kg, 20% HPbetaCD) using microdialysis assay; format: functional
Rattus norvegicus [5] = test: Orally active dose in passive avoidance response (PAR); format: functional; outline: as §1
[6] = Area under curve (high throughput single measurement) after peroral administration (10 mg/kg, 0-6 hr) in rat was determined; details: in vivo, po

Row | pKi [1] | Structure (SMILES) | Activity (Rattus norvegicus [3]) | further results
1 | 7.49 | CC(=C1CCN(C2CCN(C(=O)c3cccc(C)c3N)CC2)CC1)c1ccc(S(=O)(=O)C(C)C)cc1 | – | Activity (Homo sapiens): 80%
2 | 8.02 | CC(=C1CCN(C2CCN(C(=O)c3ccc(F)c4ccccc34)CC2)CC1)c1ccc(S(=O)(=O)C(C)C)cc1 | – | Activity (Homo sapiens): 74%
3 | – | CC(C)Sc1ccc(CC2CCN(C3CCN(C(=O)c4cccc5ccccc45)CC3)CC2)cc1 | 110% | Activity (Rattus norvegicus [2]): inactive; Activity (Rattus norvegicus [4]): 210%
4 | 6.66 | CC(C)S(=O)(=O)c1ccc(CC2CCN(C3CCN(C(=O)c4ccc(F)c5ccccc45)CC3)CC2)cc1 | – | –
5 | – | COc1ccc(S(=O)(=O)c2ccc(C3(C4CCN(C5CCN(C(=O)c6ccc(F)c7ccccc67)CC5)CC4)OCCO3)cc2)cc1 | 180% | PAR (Rattus norvegicus [5]): 0.1 mg/kg
6 | 8.89 | CC(=C1CCN(C2CCN(C(=O)c3ccc(F)c4ccccc34)CC2)CC1)c1ccc([S+]([O-])C(C)C)cc1 (single isomer, unassigned; (+)) | 179% | –
7 | 9.05 | CC(=C1CCN(C2CCN(C(=O)c3cccc(C)c3N)CC2)CC1)c1ccc([S+]([O-])C(C)C)cc1 (single isomer, unassigned; (+)) | 225% | PAR (Rattus norvegicus [5]): 0.0001 mg/kg
8 | 8.62 | CC(=C1CCN(C2CCN(C(=O)c3ccc(F)c4ccccc34)CC2)CC1)c1ccc([S+]([O-])C(C)C)cc1 (single isomer, unassigned; (-)) | 155% | –
9 | 7.92 | CC(=C1CCN(C2CCN(C(=O)c3cccc(C)c3N)CC2)CC1)c1ccc([S+]([O-])C(C)C)cc1 (single isomer, unassigned; (-)) | – | –
10 | 8.57 | CC(=C1CCN(C2CCN(C(=O)c3ccc(F)c4ccccc34)CC2)CC1)c1ccc([S+]([O-])C(C)C)cc1 (stereo in doubt; 13) [listing 1 of 2 here] | – | –
11 | – | CC(=C1CCN(C2CCN(C(=O)c3ccc(F)c4ccccc34)CC2)CC1)c1ccc([S+]([O-])C(C)C)cc1 (stereo in doubt; 13) [listing 2 of 2 here] | – | Activity (Homo sapiens): 66%
12 | 8.18 | CC(=C1CCN(C2CCN(C(=O)c3cccc(C)c3N)CC2)CC1)c1ccc([S+]([O-])C(C)C)cc1 (stereo in doubt; 14) [listing 1 of 2 here] | – | –
13 | – | CC(=C1CCN(C2CCN(C(=O)c3cccc(C)c3N)CC2)CC1)c1ccc([S+]([O-])C(C)C)cc1 (stereo in doubt; 14) [listing 2 of 2 here] | – | Activity (Homo sapiens): 64%
14 | – | Cc1cccc(C(=O)N2CCC(N3CCC(Cc4ccc(S(=O)(=O)c5cccc(Cl)c5)cc4)CC3)CC2)c1N [SCH-211803] | 180% | PAR (Rattus norvegicus [5]): 0.001 mg/kg; AUC at 6 h [6]: 908 ng·h/mL
